HSF1 activator = increases HSF-1 driven luciferase reporter signal; activation, % at 9 µM; NIH3T3-HGL HSF-1 luciferase reporter, MG132, 8 h; 100% = twice DMSO control signal; 300,000 tested, 1.7% active;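 active = mean replicate activation of at least 50% with a set share of replicates each reaching 50%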;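 note: 0% = median of the neutral control wells and 100% = twice that signal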
697 NFkB inh = lowers PMA/ionomycin-induced NF-kB signal in 697 B cells. 330,000 tested, 0.33% active. inhibition, % at 4 µM. 697 B-cell NF-kB luciferase reporter, 16 h; in the data active = inhibition above about 35%
GPR7 antag = human neuropeptides B/W receptor 1 antagonism. AID 1861. inhibition, % at 4.4 µM. 290,000 tested, 1.1% active. P48145. GPR7-expressing cells, fluorescence antagonist assay; in the data active = inhibition above about 16%, passing the limit was not always enough;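 note: cells stimulated with the agonist NPW; 0% = agonist with vehicle and 100% = vehicle without agonist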
Target sequence (P48145 whole entry, looked up): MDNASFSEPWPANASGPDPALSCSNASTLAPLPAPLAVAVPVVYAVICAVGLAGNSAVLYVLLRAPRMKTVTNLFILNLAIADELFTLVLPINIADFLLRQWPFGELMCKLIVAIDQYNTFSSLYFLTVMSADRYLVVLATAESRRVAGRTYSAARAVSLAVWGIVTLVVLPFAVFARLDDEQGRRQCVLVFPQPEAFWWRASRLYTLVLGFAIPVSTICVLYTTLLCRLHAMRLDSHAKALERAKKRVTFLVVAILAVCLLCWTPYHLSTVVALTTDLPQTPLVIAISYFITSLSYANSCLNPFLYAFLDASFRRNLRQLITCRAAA
T cruzi inh = T. cruzi replication inhibition | 300,000 tested, 1.4% active | T. cruzi beta-gal in NIH3T3, luminescence, 90 h | AID 1885 | inhibition, % (test concentration not listed);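 active = mean inhibition across valid replicates above about 55%, limit read from the data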;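 note: signal also drops with host cell toxicity which is not excluded here; 0% = plate median of DMSO wells and 100% = zero luminescence signal; higher percent means less beta-gal luminescence so fewer parasites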
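System: NIH/3T3 fibroblasts plus reporter T. cruzi. Medium: DMEM plus 2% FBS. Probe or stimulus: 5000 reporter trypomastigotes per well. Compound: single 50 nL compound addition per well in DMSO. Incubation: co-culture of at least 90 h after 3 h attachment. Detection: GalScreen β-gal luminescence, detergent lysis, 60 min. Evaluation: parasite load inhibition, %.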
HSF1 inh = HSF1 inhibition; NIH3T3-HGL HSE-luciferase, MG132-induced, luminescence 8 h; active compounds read low; activity change, negative = inhibition, % at 7.5 µM (by protocol); 300,000 tested, 0.77% active; AID 2098;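 active = more than half of replicate wells show activity change below -50%, luminescence cut by over half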;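 note: luciferase reports HSF-1 transcriptional activity via heat shock element; 0% = median of DMSO wells and -100% = zero luminescence signal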
Jurkat NFkB inh = inhibitors of the PMA/ionomycin-induced NF-kB reporter in Jurkat cells | 330,000 tested, 0.53% active | inhibition, % at 4 µM | PMA/ionomycin-induced NF-kB luciferase reporter, luminescence | AID 435003; in the data active = inhibition above about 50%
Jurkat NFkB conf = lowers PMA/ionomycin-induced NF-kB signal in Jurkat cells; shares compounds with Jurkat NFkB inh; Jurkat NF-kB luciferase, 16 h; inhibition, % at 4 µM; 2,700 tested, 27% active;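 active = inhibition reaching about 45% at 4 µM in either replicate, limit read from the data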;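 note: plate controls were PMA/ionomycin stimulated DMSO wells for no effect and unstimulated DMSO wells for full effect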
Starred values were filed as active, the others as inactive; · = no result shown. This is a sample that favours compounds with a hit; in the whole collection about 4.8% have one here.

SMILES	HSF1 activator	697 NFkB inh	GPR7 antag	T cruzi inh	HSF1 inh	Jurkat NFkB inh	Jurkat NFkB conf
COc1cccc(-c2cc(C(=O)Nc3cnn(Cc4ccc(F)cc4)c3)no2)c1	-11	-14	-4	-20	-4	8	·
Cc1ccc2oc(C(=O)Nc3cc(C)on3)c(C)c2c1	·	-47	·	·	·	-169	-75
CC(=O)Nc1ccc(S(=O)(=O)N(C)CC(=O)N/N=C/c2ccc(C(=O)O)cc2)cc1	28	8	-3	-8	5	3	·
CC(=O)c1ccc(NC(=O)c2noc3c2CCCCC3)cc1	44	-121	-16	4	20	-165	-96
COc1ccc(-c2cc3ccccc3cn2)cc1	·	-216	·	·	·	-179	-95
CC12CCC(=O)N1C(C(=O)Nc1ccccc1F)CS2 (stereo not given)	27	13	·	-15	4	2	·
O=C(Nc1ccnn1C1CCN(C(=O)c2ccc(F)c(Cl)c2)CC1)C1CC1	-9	19	-3	-5	-7	17	·
O=C(N/N=C/c1c(O)ccc2ccccc12)c1ccc(Br)o1	23	-2	-6	41	2	52*	62*
Cc1cc(-c2ccc(C)c(S(=O)(=O)N3CCN(c4ccc([N+](=O)[O-])cc4)CC3)c2)on1	-13	-9	10	-16	-5	54*	64*
O=C(Oc1ccc(-c2cnc3ccccc3n2)cc1)c1ccco1	9	-154	-2	-12	11	-162	-82
COc1cc(F)c(C2=CC(=O)C[C@H](c3ccc(Cl)cc3)C2)cc1F	·	-1	·	·	·	-3	·
CCc1cc2c(=O)n(Cc3ccco3)c(SCc3c(C)noc3C)nc2s1	6	2	6	26	17	55*	28
O=C(N/N=C/c1ccccn1)c1ccc(Cl)c(Cl)c1	-17	3	-3	37	-16	70*	-2
CC(Sc1nnc(-c2ccco2)n1N)C(=O)NCc1ccc2c(c1)OCO2 (stereo not given)	·	2	·	·	·	4	·
CCc1cc(Cn2nc(-c3ccccc3)cc2C(=O)NCc2cccs2)on1	·	-2	·	·	·	40	·
Cc1ccc(-c2noc(N=O)c2NO)cc1	-15	-21	4	-3	-3	-8	·
O=C(c1ccc([N+](=O)[O-])c(CS(=O)(=O)c2ccc(Cl)cc2)c1)N1CCCCC1	-2	-15	-3	7	-8	-18	·
COc1cc(/C=C2\SC(N3CCC(C)CC3)=NC2=O)ccc1O	46	34	-1	-4	12	61*	19
COc1ccc(-n2ncc3c(NC(C)C)ncnc32)cc1	2	-242	17	12	4	-176	-124
O=C(Nc1ccc(Cl)cc1C(=O)NCc1cccnc1)c1ccc(Cl)cc1Cl	10	-23	-9	4	1	51*	11
Fc1ccc2c(Cl)c(-c3nnc(-c4cccs4)o3)sc2c1	22	-238	-6	-1	6	-163	-91
COc1ccc(CN(C)C(=O)c2ccc(NS(=O)(=O)c3ccc(C)c([N+](=O)[O-])c3)cc2)c(OC)c1OC	-9	-9	·	49	-2	14	·
C=CCn1c(SCCOc2ccccc2)nnc1C(C)NC(=O)c1ccccc1 (stereo not given)	17	11	-1	4	12	7	·
COCCCNC(=O)CN(Cc1ccc(Cl)cc1)S(C)(=O)=O	22	15	-5	3	9	3	·
CC1=NN(C(=O)c2ccc(Cn3ccc([N+](=O)[O-])n3)cc2)C(O)(C(F)(F)F)C1 (stereo not given)	-31	-4	-7	-24	-23	9	·
SMILES	HSF1 activator	697 NFkB inh	GPR7 antag	T cruzi inh	HSF1 inh	Jurkat NFkB inh	Jurkat NFkB conf
COc1cccc(N=Nc2ccc3cccnc3c2O)c1	36	-124	4	43	42	95*	20
Cn1c2ccccc2c(=O)c2ccc(C#CC3(N)CCCCC3)cc21	-41	-165	12	21	-43	-176	-17
CCOC(=O)c1[nH]c(C)c(C(=O)Nc2ccc(C)cc2C)c1C	-14	-62	6	-15	-17	53*	42
CCc1noc(C)c1C(=O)N(CC)CC(=O)Nc1cc(Cl)ccc1C	·	12	·	·	·	-1	·
Cc1cc(=O)oc2cc(OCC(=O)OCC(=O)NCCc3ccccc3)ccc12	2	17	-9	-11	-12	1	·
N#CCC(CNc1ncc(C(F)(F)F)cc1Cl)OC(=O)c1cccc([N+](=O)[O-])c1 (stereo not given)	·	16	-7	-1	·	66*	14
COc1ccccc1CNC(=O)c1cccc(-c2ccc(C)c3ccccc23)n1	-30	-13	17	-6	-13	61*	22
O=C(/C=C/Nc1ccc(F)cc1F)c1ccco1	28	-154	-3	2	9	-64	·
COc1cccc([C@@H]2CC=C(C(=O)O)[C@H](c3cccc(Cl)c3)N2S(=O)(=O)c2ccc(C)cc2)c1	·	17	·	·	·	16	·
COCCN1C(=O)c2cc(C(=O)Nc3ccc(C)c(F)c3)ccc2C1Nc1ccc(C)c(F)c1 (stereo not given)	14	2	-16	0	17	-10	·
CCc1c(C)nc2ncnn2c1NCCc1ccc(OC)cc1	16	-15	22	-37	3	78*	68*
CC(=O)N1c2ccc(S(=O)(=O)N3CCC(C(=O)Nc4cccc(C)n4)CC3)cc2CC1C (stereo not given)	-4	-7	6	8	4	54*	50*
COc1cc(OC)c(C(=O)/C=C/c2ccc(OCc3ccccc3)c(OC)c2)c(OC)c1	37	-1	-16	28	20	9	·
COc1ccc(C(=O)Nc2ccc(-c3ccc(C)o3)cc2)cc1S(=O)(=O)N1CCOCC1	3	15	-9	4	21	59*	12
COc1ccc(-c2csc(NC(=O)C3CCN(c4ncnc5sc(C)c(C)c45)CC3)n2)cc1OC	-9	-6	·	57*	-6	53*	39
CC(=O)N(C1=C(O)c2ccccc2C(=O)C1=O)C1CCCCC1	10	6	-5	-8	0	-2	·
CCOc1ccc2nc3cc(NCc4ccc(OC)cc4)ccc3c(N)c2c1	-17	-29	-8	53	2	100*	15
Nc1nc(CN2CCCCCC2)nc(Nc2ccccc2)n1	-18	-6	0	-13	3	2	·
CCCCOc1ccc(-c2csc(N)n2)cc1[N+](=O)[O-]	12	-86	-4	9	4	-167	4
C[C@@]12C(=O)Nc3ccc(Br)cc3C(=O)N1[C@H]1c3cc(Br)ccc3OC[C@@H]1[C@@H]2c1ccccc1	·	15	·	·	·	17	·
CCOC(=O)CSc1nnc(-c2ccccc2)o1	-3	7	8	-1	0	2	·

Compound activity (PubChem BioAssay)
